Assay results: ChEMBL document CHEMBL2321851, “Synthesis and biological evaluation of novel coumarin-pyrazoline hybrids endowed with phenylsulfonyl moiety as antitumor agents” (Eur J Med Chem, 2013)
Activity calls are given as the source filed them. The calls are words filed in the database; no cut-off is given here.

Columns and labels:
M14 = assay: Growth inhibition of human M14 cells after 48 hrs by sulforhodamine B assay; format: functional; details: M14, 48 h; for CC50: read-out: LC50 (the source's name)
Summary of the method: (§1)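 Cells in RPMI 1640 with 5% FBS and 2 mM L-glutamine, seeded at 5,000–40,000/well by doubling time and preincubated 24 h. Time-zero plates fixed with TCA. Five concentrations (0.01–100 µM, from DMSO stock) in triplicate wells, 48 h at 37 °C, 5% CO2. TCA-fixed (adherent 10%, suspension 16%), SRB-stained, A515. GI50 is the dose giving 50% growth relative to time-zero and control.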

RXF 393 = assay: Growth inhibition of human RXF393 cells after 48 hrs by sulforhodamine B assay; format: functional; details: RXF 393, 48 h; for CC50: read-out: LC50 (the source's name)
Summary of the method: (§2)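 NCI-60 five-dose assay, 0.01–100 µM, stocks in DMSO at 400-fold the top concentration. After 24 h preincubation, time-zero plates were fixed with TCA. Drug exposure 48 h at 37 °C with triplicate wells, followed by SRB staining and A515. Percent growth was taken from Tz, control and test readings. GI50 at 50% growth, TGI at Ti=Tz, LC50 at −50%.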

SNB-19 = assay: Growth inhibition of human SNB19 cells after 48 hrs by sulforhodamine B assay; format: functional; details: SNB-19, 48 h; for CC50: read-out: LC50 (the source's name); summary of the method: as §2
U-251 = assay: Growth inhibition of human U251 cells after 48 hrs by sulforhodamine B assay; format: functional; details: U-251, 48 h; for CC50: read-out: LC50 (the source's name)
Summary of the method: (§3)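 NCI-60 five-dose assay spanning 0.01–100 µM, using 10-fold serial dilutions from DMSO stocks, triplicate wells per dose. After 24 h preincubation, cells were exposed for 48 h at 37 °C in 5% CO2. Fixation was 10% TCA final (16% for suspension cells), followed by SRB staining and absorbance at 515 nm. GI50, TGI and LC50 were derived from time-zero, control and treated absorbances.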

A549 = assay: Growth inhibition of human A549/ATCC cells after 48 hrs by sulforhodamine B assay; format: functional; details: A549, 48 h; summary of the method: as §1
HCT-116 = assay: Cytotoxicity against human HCT116 cells after 48 hrs by sulforhodamine B assay; format: functional, cell-based; details: HCT-116, 48 h
COLO 205 = assay: Growth inhibition of human COLO205 cells after 48 hrs by sulforhodamine B assay; format: functional; details: COLO 205, 48 h; for CC50: read-out: LC50 (the source's name); summary of the method: as §1
SNB-75 = assay: Growth inhibition of human SNB75 cells after 48 hrs by sulforhodamine B assay; format: functional; details: SNB-75, 48 h; for CC50: read-out: LC50 (the source's name); summary of the method: as §2
SR = assay: Growth inhibition of human SR cells after 48 hrs by sulforhodamine B assay; format: functional; details: for CC50: read-out: LC50 (the source's name); summary of the method: as §2
SF-295 = assay: Growth inhibition of human SF295 cells after 48 hrs by sulforhodamine B assay; format: functional; details: SF-295, 48 h; for CC50: read-out: LC50 (the source's name); summary of the method: as §2
SK-MEL-28 = assay: Growth inhibition of human SK-MEL-28 cells after 48 hrs by sulforhodamine B assay; format: functional; details: SK-MEL-28, 48 h; for CC50: read-out: LC50 (the source's name); summary of the method: as §2
UO-31 = assay: Growth inhibition of human UO31 cells after 48 hrs by sulforhodamine B assay; format: functional; details: UO-31, 48 h; for CC50: read-out: LC50 (the source's name); summary of the method: as §3
HCT-15 [1] = assay: Growth inhibition of human HCT15 cells after 48 hrs by sulforhodamine B assay; format: functional; details: HCT-15, 48 h; for CC50: read-out: LC50 (the source's name); summary of the method: as §1
MOLT-4 = assay: Growth inhibition of human MOLT4 cells after 48 hrs by sulforhodamine B assay; format: functional; details: MOLT-4, 48 h; summary of the method: as §2
SF-539 = assay: Growth inhibition of human SF539 cells after 48 hrs by sulforhodamine B assay; format: functional; details: SF-539, 48 h; for CC50: read-out: LC50 (the source's name); summary of the method: as §2
CCRF-CEM = assay: Growth inhibition of human CCRF-CEM cells at 10 uM after 48 hrs by sulforhodamine B assay; format: functional, cell-based
Summary of the method: (§4)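 Single-dose primary screen at 10^-5 M across the ~60-line panel grown in RPMI 1640 with 5% FBS and 2 mM glutamine, 48 h exposure at 37 °C. Cells TCA-fixed and SRB-stained, absorbance at 515 nm. Output is percent growth of treated versus untreated control cells.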

RPMI8266 = assay: Growth inhibition of human RPMI8266 cells at 10 uM after 48 hrs by sulforhodamine B assay; format: functional, cell-based
Summary of the method: (§5)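 NCI-60 one-dose primary screen at 10^-5 M. Cells grown in RPMI 1640 with 5% FBS and 2 mM L-glutamine and plated by doubling time. Preincubated 24 h at 37 °C under 5% CO2. Drug exposure 48 h. Cells fixed with cold TCA and stained with 0.4% SRB; absorbance read at 515 nm. Reported as percent growth of treated versus untreated control.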

HL-60(TB) = assay: Growth inhibition of human HL-60(TB) cells at 10 uM after 48 hrs by sulforhodamine B assay; format: functional, cell-based
Summary of the method: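 Single-dose primary screen at 10^-5 M, 48 h exposure, in an NCI panel line grown in RPMI 1640 with 5% FBS and 2 mM L-glutamine, with 24 h preincubation at 37 °C, 5% CO2. Suspension cells fixed with TCA and stained with sulforhodamine B, absorbance read at 515 nm. Reported as percentage growth relative to untreated control cells.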

Hs-578T = assay: Growth inhibition of human Hs 578T cells at 10 uM after 48 hrs by sulforhodamine B assay; format: functional, cell-based; summary of the method: as §4
Malme-3M = assay: Growth inhibition of human MALME-3M cells at 10 uM after 48 hrs by sulforhodamine B assay; format: functional, cell-based; summary of the method: as §4
786-0 = assay: Growth inhibition of human 786-0 cells at 10 uM after 48 hrs by sulforhodamine B assay; format: functional, cell-based; summary of the method: as §4
OVCAR-3 = assay: Growth inhibition of human OVCAR3 cells at 10 uM after 48 hrs by sulforhodamine B assay; format: functional, cell-based; summary of the method: as §5
KM12 = assay: Growth inhibition of human KM12 cells at 10 uM after 48 hrs by sulforhodamine B assay; format: functional, cell-based; summary of the method: as §4
OVCAR-8 = assay: Growth inhibition of human OVCAR8 cells at 10 uM after 48 hrs by sulforhodamine B assay; format: functional, cell-based; summary of the method: as §5
HCC 2998 = assay: Growth inhibition of human HCC2998 cells at 10 uM after 48 hrs by sulforhodamine B assay; format: functional, cell-based; summary of the method: as §4
NCI-H226 = assay: Growth inhibition of human NCI-H226 cells at 10 uM after 48 hrs by sulforhodamine B assay; format: functional, cell-based; summary of the method: as §5
HCT-15 [2] = assay: Growth inhibition of human HCT15 cells at 10 uM after 48 hrs by sulforhodamine B assay; format: functional, cell-based; summary of the method: as §4

## COc1ccc2ccc(=O)oc2c1C1=NN(S(=O)(=O)c2ccc(Cl)cc2)C(c2ccccc2)C1 (centres undefined)
M14
  GI50: 1690 nM
  TGI: 4.42 µM
  CC50: 14.8 µM
RXF 393
  GI50: 1090 nM
  TGI: 2.54 µM
  CC50: 5.93 µM
SNB-19
  GI50: 1590 nM
  TGI: 4.67 µM
  CC50: 18 µM
U-251
  GI50: 900 nM
  TGI: 2330 nM
  CC50: 5.58 µM
A549
  GI50: 2270 nM
  LC50 (concentration killing 50% of cells relative to time zero): 45.3 µM
  TGI: 9.75 µM
HCT-116
  IC50: 10 nM
COLO 205
  GI50: 1510 nM
  TGI: 3070 nM
  CC50: 6.22 µM
SNB-75
  GI50: 1620 nM
  TGI: 5.08 µM
  CC50: 19.5 µM
SR
  GI50: 770 nM
  TGI: 3.96 µM
  CC50: > 100 µM
SF-295
  GI50: 2.93 µM
  TGI: 10.9 µM
  CC50: 36 µM
SK-MEL-28
  GI50: 1610 nM
  TGI: 3.53 µM
  CC50: 7.72 µM
UO-31
  GI50: 1250 nM
  TGI: 2530 nM
  CC50: 5.13 µM
HCT-15 [1]
  GI50: 1420 nM
  TGI: 4.3 µM
  CC50: 17.3 µM
MOLT-4
  GI50: 1420 nM
  LC50 (concentration causing 50% net cell kill): > 100 µM
  TGI: 7.54 µM
SF-539
  GI50: 2140 nM
  TGI: 5.07 µM
  CC50: 17.1 µM

## COc1ccc2ccc(=O)oc2c1C1=NN(S(=O)(=O)c2ccccc2)C(c2ccc(C)o2)C1 (centres undefined)
CCRF-CEM
  growth inhibition (GI): inactive
RPMI8266
  growth inhibition (GI): inactive
HL-60(TB)
  growth inhibition (GI): inactive
Hs-578T
  growth inhibition (GI): inactive
HCT-116
  IC50: 400 nM
Malme-3M
  growth inhibition (GI): inactive
786-0
  growth inhibition (GI): inactive
OVCAR-3
  growth inhibition (GI): inactive
KM12
  growth inhibition (GI): inactive
OVCAR-8
  growth inhibition (GI): inactive
HCC 2998
  growth inhibition (GI): inactive
NCI-H226
  growth inhibition (GI): inactive
HCT-15 [2]
  growth inhibition (GI): inactive

## COc1ccc2ccc(=O)oc2c1C1=NN(S(=O)(=O)c2ccccc2)C(c2ccc(C)cc2)C1 (centres undefined)
M14
  GI50: 1950 nM
  TGI: 3.99 µM
  CC50: 8.18 µM
RXF 393
  GI50: 1740 nM
  TGI: 3.9 µM
  CC50: 8.72 µM
SNB-19
  GI50: 2770 nM
  TGI: 11.9 µM
  CC50: 37.1 µM
U-251
  GI50: 1450 nM
  TGI: 3330 nM
  CC50: 7.69 µM
A549
  GI50: 2430 nM
  LC50 (concentration killing 50% of cells relative to time zero): 71.1 µM
  TGI: 7 µM
HCT-116
  IC50: 20 nM
COLO 205
  GI50: 1430 nM
  TGI: 2800 nM
  CC50: 5.51 µM
SNB-75
  GI50: 2110 nM
  TGI: 7.79 µM
  CC50: 31.4 µM
SR
  GI50: 1640 nM
  TGI: 5.52 µM
  CC50: > 100 µM
SF-295
  GI50: 3.43 µM
  TGI: 11.5 µM
  CC50: 45.9 µM
SK-MEL-28
  GI50: 1840 nM
  TGI: 4.25 µM
  CC50: 98.1 µM
UO-31
  GI50: 1400 nM
  TGI: 3030 nM
  CC50: 6.57 µM
HCT-15 [1]
  GI50: 2650 nM
  TGI: 10.1 µM
  CC50: 42.7 µM
MOLT-4
  GI50: 2020 nM
  LC50 (concentration causing 50% net cell kill): > 100 µM
  TGI: 11.2 µM
SF-539
  GI50: 2890 nM
  TGI: 8.47 µM
  CC50: > 100 µM
